Experimental data pooled from the literature.
Compare with care: the assays were run in different laboratories.
Target: Muscle, skeletal receptor tyrosine-protein kinase (MUSK, Homo sapiens, UniProt O15146)
Residues used in one study (O15146 24-869): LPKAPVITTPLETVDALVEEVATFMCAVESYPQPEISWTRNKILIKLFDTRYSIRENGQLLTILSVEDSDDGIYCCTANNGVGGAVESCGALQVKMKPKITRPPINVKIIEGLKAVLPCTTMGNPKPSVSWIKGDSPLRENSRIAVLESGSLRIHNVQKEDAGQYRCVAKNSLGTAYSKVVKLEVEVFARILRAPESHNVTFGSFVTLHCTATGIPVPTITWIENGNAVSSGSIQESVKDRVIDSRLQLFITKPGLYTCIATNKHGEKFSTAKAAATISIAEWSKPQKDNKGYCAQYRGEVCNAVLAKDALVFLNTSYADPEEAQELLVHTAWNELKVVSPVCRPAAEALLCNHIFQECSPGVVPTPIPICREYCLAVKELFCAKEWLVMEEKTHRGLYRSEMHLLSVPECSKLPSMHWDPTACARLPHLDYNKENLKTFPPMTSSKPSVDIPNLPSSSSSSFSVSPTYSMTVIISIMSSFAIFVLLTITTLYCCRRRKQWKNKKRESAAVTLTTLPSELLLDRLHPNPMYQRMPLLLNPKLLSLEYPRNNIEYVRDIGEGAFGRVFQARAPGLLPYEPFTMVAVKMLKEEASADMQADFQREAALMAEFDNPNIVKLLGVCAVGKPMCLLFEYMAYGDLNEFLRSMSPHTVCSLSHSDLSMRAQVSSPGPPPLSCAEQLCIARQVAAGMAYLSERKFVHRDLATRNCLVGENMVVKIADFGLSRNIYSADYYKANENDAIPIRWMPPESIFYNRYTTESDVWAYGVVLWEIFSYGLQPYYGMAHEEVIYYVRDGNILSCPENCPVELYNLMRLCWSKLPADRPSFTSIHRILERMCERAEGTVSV

Compound | test | setting | measurement | value
CCN(CC)CCNC(=O)c1c(C)[nH]c(/C=C2\C(=O)Nc3ccc(F)cc32)c1C | enzyme activity, inhibitor | 10 µM | inhibition | 90%
Cc1ccc(C(=O)NCc2ccsc2)cc1C#Cc1cn(C(C)C)c2ncnc(N)c12 | enzyme activity, inhibitor | 1 µM | activity vs control | 73%
CCC(=N\O)/C(C)=C/c1ccc(F)cc1 | cell-free assay, competition with immobilised ligand | 1 µM | remaining binding | 90%
CNC(=O)c1cc(Oc2ccc(NC(=O)Nc3ccc(Cl)c(C(F)(F)F)c3)cc2)ccn1 | enzyme activity, inhibitor | 0.3 µM | inhibition | 77%
O=C(Nc1cnn(-c2csc(C(=O)NC3COC3)c2)c1)Nc1ccccc1Cl | enzyme activity, inhibitor | 5 µM | remaining activity | 94.5%
CC/C(=N\NC(=O)NCc1cccc(O)c1)c1ccc(O)c(C)c1O | enzyme activity, inhibitor | 0.1 µM | inhibition | -3.4%
Cc1cnc(NC2CCOCC2)nc1-n1cnc(C(=O)NC(CN)c2cc(F)cc(Cl)c2)c1 (stereo not shown) | enzyme activity, inhibitor, radiometric | 1 µM | remaining activity | 97%
O=C1Nc2ccc(Cl)cc2C1=Cc1cc(Cl)c(O)c(Cl)c1 | cell-free assay | 0.5 µM | remaining signal | 65.5%
CC(=O)C1=C(C)N(c2cccc(C(F)(F)F)c2)C(=O)N[C@@H]1c1ccc(C#N)nc1 | cell-free assay, competition with immobilised ligand | 1 µM | remaining binding | 100%
CN1CC(Oc2cnc(C#N)cc2-c2ccn3nc(NC(=O)C4CC4)cc3c2)C1 | enzyme activity, inhibitor | 1 µM | inhibition | 6%
COc1cc(Cl)c(C(=O)N[C@@H](CN[C@H]2CC[C@@H](N)CC2)Cc2ccc(C#N)cc2)cc1-c1ccc(CN[C@H](C)c2ccc(C)cc2)o1 | enzyme activity, inhibitor | 1 µM | remaining activity | 84%
CCN(CC)c1ccc(C2=NNC(=O)CC2C)cc1[N+](=O)[O-] (stereo not shown) | enzyme activity, inhibitor | 10 µM | remaining activity | 85%
Cc1cc(NC(=O)c2cccc3cc(-c4cccc5[nH]nc(N)c45)ccc23)ccc1F | enzyme activity, inhibitor | 0.1 µM | activity vs control | 99%
CN(C)C(=O)Cn1cc(-c2nc(C3(c4ccc(-c5cnc(N)nc5)cc4)CC3)no2)cn1 | cell-free assay, competition with immobilised ligand | 1 µM | remaining binding | 100%
COc1cc2ncnc(Nc3ccc(Oc4ccccc4)c(C)c3C)c2cc1OC | enzyme activity, inhibitor | 1 µM | inhibition | -2%
COc1cc2c(N3CCN(C(=O)Nc4ccc(OC(C)C)cc4)CC3)ncnc2cc1OCCCN1CCCCC1 | cell-free assay | 0.5 µM | remaining signal | 99.6%
c1ccc(N2CCN(Cc3nc4ccccc4[nH]3)CC2)nc1 | binding, competition with immobilised ligand | 1 µM | remaining binding | 100%
COc1cc(C)c(Sc2cnc(NC(=O)c3ccc(N4CCN(CCCCCCCNC(=O)COc5cccc6c5C(=O)N(C5CCC(=O)NC5=O)C6=O)CC4)cc3)s2)cc1C(=O)N1CCN(C(C)=O)CC1 (stereo not shown) | cell-free assay | 1 µM | inhibition | > 90%
C[C@H](NC(=O)c1cnc2n1[C@](C)(Cc1ccc(C#N)cc1)C(=O)N2c1cc(Cl)c(F)c(Cl)c1)C(=O)NC1(c2ccccn2)CC1 | cell-free assay, competition with immobilised ligand | 1 µM | remaining binding | 100%
CCCOc1ccc(OC)c(F)c1C(=O)c1ccc(C(=O)N[C@@H]2CNC[C@H]2NC(=O)c2ccc3[nH]ncc3c2)cc1 | enzyme activity, inhibitor | 10 µM | remaining activity | -1%
O=C(NC[C@@H]1[C@H]2CN(C(=O)OCc3cc(C(F)(F)F)cc(C(F)(F)F)c3)C[C@@H]12)c1ccc2[nH]nnc2c1 | cell-free assay, competition with immobilised ligand | 1 µM | remaining binding | 77%
Cc1ccc(Nc2nccc(N(C)c3ccc4c(C)n(C)nc4c3)n2)cc1S(N)(=O)=O | enzyme activity, inhibitor | 0.3 µM | inhibition | 75%
NS(=O)(=O)c1cc(NC(=O)Cc2ccccc2)ccc1Oc1cccc(Cl)c1 | cell-free assay, competition with immobilised ligand | 1 µM | remaining binding | 100%
Oc1cccc(-c2nc(N3CCOCC3)c3oc4ncccc4c3n2)c1 | cell-free assay | 0.5 µM | remaining signal | 87.8%
CC(C)(C)c1nc2c(s1)c1nc(N)ncc1c1ccc(NS(=O)(=O)c3c(F)cccc3F)c(F)c12 | enzyme activity, inhibitor, radiometric | 1 µM | remaining activity | 80%
